Source: ChEMBL document CHEMBL1141604, “Benzenesulfonamide indole inhibitors of cytosolic phospholipase A2alpha: optimization of in vitro potency and rat pharmacokinetics for oral efficacy” (Bioorg Med Chem, 2008)

Key:
[1] = Inhibition of cPLA2-alpha in Sprague-Dawley rat whole blood assay in presence of A23187; type: tissue-based
Procedure, shortened: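 Heparinized blood from male Sprague-Dawley rats, taken by cardiac puncture. Preincubated 15 min at 37 °C with compound in DMSO, then stimulated 10 min at 37 °C with 5 µM A23187 (final). Stopped with 20 mM EDTA; plasma precipitated with cold methanol at −80 °C. TXB2 measured by immunoassay; IC50 values averaged from at least two independent runs.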

[2] = Clearance in Sprague-Dawley rat at 2 mg/kg, iv; type: ADME, organism-based; parameters: dose 2 mg/kg, route intravenous; details: in vivo
Procedure, shortened: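 Male Sprague-Dawley rats, 200–300 g, n = 3, given a single 2 mg/kg tail-vein bolus in 50% PEG-400/50% DMSO. Blood drawn via jugular cannula over 24 h and plasma acidified with HCl. Plasma levels measured by LC/MS/MS after acetonitrile precipitation with internal standard; quantitation limit 5 ng/mL. Clearance from non-compartmental analysis.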

[3] = Oral bioavailability in Sprague-Dawley rat at 25 mg/kg administered through MC/TW formulation; type: ADME, organism-based; details: in vivo
Procedure, shortened: (§1)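 Overnight-fasted male Sprague-Dawley rats (n = 3) gavaged in MC/TW or Phosal vehicle; compound at 37.5 mg/mL, diluted with water, dosed at 4 mL/kg. Jugular blood taken over 24 h; plasma analysed by LC/MS/MS. F calculated as the dose-normalized oral/iv AUC ratio, iv reference 2 mg/kg.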

[4] = Inhibition of human cPLA2-alpha assessed as cleavage of 7-hydroxycoumarinyl-gamma-linolenate
Procedure, shortened: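 Substrate 90 µM GLU with 120 µM DTPC. Compounds in DMSO tested in duplicate. Fluorescence (ex 355/em 460 nm) read every 4 min for 84 min; inhibition from slope. IC50 averaged from at least two independent runs.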

[5] = Oral bioavailability in Sprague-Dawley rat at 5 mg/kg administered through MC/TW formulation; type: ADME, organism-based; details: in vivo; procedure, shortened: as §1
[6] = Oral bioavailability in Sprague-Dawley rat at 10 mg/kg administered through Phosal formulation; type: ADME, organism-based; details: in vivo
[7] = Oral bioavailability in Beagle dog at 50 mg/kg administered through Phosal formulation; type: ADME, organism-based, Canis lupus familiaris; details: in vivo
Procedure, shortened: (§2)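 Fasted male Beagle dogs (n = 3) dosed orally in MC/TW or Phosal formulation, volume 4 or 6 mL/kg. Saphenous plasma collected over 24 h and measured by LC/MS/MS. F calculated as the dose-normalized oral/iv AUC ratio against 2 mg/kg iv.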

[8] = Oral bioavailability in Beagle dog at 50 mg/kg administered through MC/TW formulation; type: ADME, organism-based, Canis lupus familiaris; details: in vivo; procedure, shortened: as §2
[9] = Oral bioavailability in Sprague-Dawley rat at 25 mg/kg administered through Phosal formulation; type: ADME, organism-based; details: in vivo; procedure, shortened: as §1
[10] = Clearance in Beagle dog at 2 mg/kg, iv; type: ADME, organism-based, Canis lupus familiaris; parameters: dose 2 mg/kg, route intravenous; details: in vivo
Procedure, shortened: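 Male Beagle dogs, 8.5–13.0 kg, n = 3, fasted overnight, given 2 mg/kg iv in 20% DMSO/80% PEG-200. Saphenous blood sampled over 24 h and plasma acidified to about pH 4. Analysed by LC/MS/MS with internal standard. Clearance by non-compartmental methods.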

Row | IC50 [1] [nM] | clearance [2] [mL/min/kg] | bioavailability [3] [%] | IC50 [4] [nM] | bioavailability [5] [%] | bioavailability [6] [%] | bioavailability [7] [%] | bioavailability [8] [%] | bioavailability [9] [%] | clearance [10] [mL/min/kg] | Structure (SMILES)
1 | 210 | 16.3 | 2.9 | 260 |  |  |  |  |  |  | O=C(O)c1ccc(OCCc2c(CCNS(=O)(=O)c3c(Cl)cccc3Cl)n(C(c3ccccc3)c3ccccc3)c3ccc(Cl)cc23)cc1
2 | 600 |  |  | 570 |  |  |  |  |  |  | O=C(O)c1ccc(OCCc2c(CCNS(=O)(=O)c3cccc(-c4ccccc4)c3)n(C(c3ccccc3)c3ccccc3)c3ccc(Cl)cc23)cc1
3 | 80 | 13 |  | 40 | 3.8 | 7.2 |  |  |  |  | O=C(O)c1ccc(CCCc2c(CCNS(=O)(=O)Cc3ccccc3)n(C(c3ccccc3)c3ccccc3)c3ccc(Cl)cc23)cc1
4 | 30 | 4 | 1 | 14 |  |  | 1.5 | 0.08 | 3.5 | 0.6 | Cc1cccc(C)c1CS(=O)(=O)NCCc1c(CCCc2ccc(C(=O)O)cc2)c2cc(Cl)ccc2n1C(c1ccccc1)c1ccccc1
5 | 95 | 10.3 | 8.6 | 90 |  |  |  |  |  |  | Cc1ccccc1S(=O)(=O)NCCc1c(CCCc2ccc(C(=O)O)cc2)c2cc(Cl)ccc2n1C(c1ccccc1)c1ccccc1
6 | 220 | 8.8 | 4 | 190 |  |  |  |  |  |  | O=C(O)c1ccc(CCCc2c(CCNS(=O)(=O)c3ccccc3F)n(C(c3ccccc3)c3ccccc3)c3ccc(Cl)cc23)cc1
7 | 200 | 10.7 | 7.8 | 100 |  |  |  |  |  |  | COc1ccccc1S(=O)(=O)NCCc1c(CCCc2ccc(C(=O)O)cc2)c2cc(Cl)ccc2n1C(c1ccccc1)c1ccccc1
8 | 150 | 4.5 | < 0.1 | 110 |  |  |  |  |  |  | O=C(O)c1ccc(OCCc2c(CCNS(=O)(=O)c3ccccc3-c3ccccc3)n(C(c3ccccc3)c3ccccc3)c3ccc(Cl)cc23)cc1
9 | 550 | 31 | 39 | 400 |  |  |  |  |  |  | O=C(O)c1ccc(OCCc2c(CCNS(=O)(=O)c3ccccc3Cl)n(C(c3ccccc3)c3ccccc3)c3ccc(Cl)cc23)cc1
10 | 100 | 8.5 | 3.8 | 60 |  |  |  |  |  |  | O=C(O)c1ccc(CCCc2c(CCNS(=O)(=O)c3c(Cl)cccc3Cl)n(C(c3ccccc3)c3ccccc3)c3ccc(Cl)cc23)cc1
11 | 150 | 28 | 6 | 600 |  |  |  |  |  |  | O=C(O)c1ccc(OCCc2c(CCNS(=O)(=O)c3ccccc3F)n(C(c3ccccc3)c3ccccc3)c3ccc(Cl)cc23)cc1
12 | 320 | 3.1 | < 0.2 | 520 |  |  |  |  |  |  | O=C(O)c1ccc(OCCc2c(CCNS(=O)(=O)c3ccccc3Br)n(C(c3ccccc3)c3ccccc3)c3ccc(Cl)cc23)cc1
13 | 75 | 10.5 | 1.3 | 47 |  |  |  |  |  |  | Cc1cccc(C)c1S(=O)(=O)NCCc1c(CCCc2ccc(C(=O)O)cc2)c2cc(Cl)ccc2n1C(c1ccccc1)c1ccccc1
14 | 120 | 6.5 | 1.9 | 100 |  |  |  |  |  |  | O=C(O)c1ccc(CCCc2c(CCNS(=O)(=O)c3ccccc3Br)n(C(c3ccccc3)c3ccccc3)c3ccc(Cl)cc23)cc1
15 | 120 |  | 3.9 | 110 |  |  |  |  |  |  | O=C(O)c1ccc(OCCc2c(CCNS(=O)(=O)Cc3ccccc3)n(C(c3ccccc3)c3ccccc3)c3ccc(Cl)cc23)cc1
16 | 60 | 2.3 | 0.4 | 40 |  |  |  |  |  |  | O=C(O)c1ccc(CCCc2c(CCNS(=O)(=O)c3ccccc3-c3ccccc3)n(C(c3ccccc3)c3ccccc3)c3ccc(Cl)cc23)cc1
17 | 70 |  | 1 | 40 |  |  |  |  | 6 |  | O=C(O)c1ccc(CCCc2c(CCNS(=O)(=O)Cc3ccc(Cl)c(Cl)c3)n(C(c3ccccc3)c3ccccc3)c3ccc(Cl)cc23)cc1 [EFIPLADIB]
18 | 1000 | 73 |  | 3000 |  |  |  |  |  |  | O=C(O)c1ccc(OCCc2c(CCNS(=O)(=O)c3ccccc3)n(C(c3ccccc3)c3ccccc3)c3ccc(Cl)cc23)cc1
19 | 220 |  |  | 180 |  |  |  |  |  |  | O=C(O)c1ccc(CCCc2c(CCNS(=O)(=O)c3cccc(-c4ccccc4)c3)n(C(c3ccccc3)c3ccccc3)c3ccc(Cl)cc23)cc1
20 | 360 | 12.4 | 15.4 | 350 |  |  |  |  |  |  | O=C(O)c1ccc(OCCc2c(CCNS(=O)(=O)c3ccccc3OC(F)(F)F)n(C(c3ccccc3)c3ccccc3)c3ccc(Cl)cc23)cc1
21 | 200 | 5.2 | 4.6 | 100 |  |  |  |  |  |  | O=C(O)c1ccc(CCCc2c(CCNS(=O)(=O)c3ccccc3OC(F)(F)F)n(C(c3ccccc3)c3ccccc3)c3ccc(Cl)cc23)cc1
22 | 150 | 15.3 | 3 | 180 |  |  |  |  |  |  | O=C(O)c1ccc(OCCc2c(CCNS(=O)(=O)c3c(F)cccc3C(F)(F)F)n(C(c3ccccc3)c3ccccc3)c3ccc(Cl)cc23)cc1
23 | 60 | 18.6 | < 0.1 | 180 |  |  |  |  |  |  | COc1ccccc1S(=O)(=O)NCCc1c(CCOc2ccc(C(=O)O)cc2)c2cc(Cl)ccc2n1C(c1ccccc1)c1ccccc1
24 | 95 | 6.1 | 6 | 100 |  |  |  |  |  |  | Cc1cccc(C)c1S(=O)(=O)NCCc1c(CCOc2ccc(C(=O)O)cc2)c2cc(Cl)ccc2n1C(c1ccccc1)c1ccccc1
25 | 160 | 61 |  | 340 |  |  |  |  |  |  | Cc1ccccc1S(=O)(=O)NCCc1c(CCOc2ccc(C(=O)O)cc2)c2cc(Cl)ccc2n1C(c1ccccc1)c1ccccc1
26 | 160 |  | 6 |  |  |  |  |  |  |  | O=C(O)c1ccc(OCCc2c(CCNS(=O)(=O)Cc3ccc(Cl)c(Cl)c3)n(C(c3ccccc3)c3ccccc3)c3ccc(Cl)cc23)cc1 [ECOPLADIB]
27 | 200 | 9.4 | 13.7 | 100 |  |  |  |  |  |  | O=C(O)c1ccc(CCCc2c(CCNS(=O)(=O)c3ccccc3Cl)n(C(c3ccccc3)c3ccccc3)c3ccc(Cl)cc23)cc1
